# Experimental data published in ChEMBL document CHEMBL4257549, “Design, synthesis and biological evaluation of benzimidazole-rhodanine conjugates as potent topoisomerase II inhibitors” (Medchemcomm, 2018).
# pIC50: −log10 of the molar value. Active and inactive are the calls of the source. The calls are words filed in the database; no cut-off is given here.
# Species: Homo sapiens
# Assay: Inhibition of human topoisomerase 2-mediated pBR322 DNA relaxation at 50 uM after 30 mins by agarose gel electrophoresis
# Details: not given
# Summary of the method: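 Relaxation of 200 ng supercoiled pBR322 by 1 U Topo II (TopoGEN) in 20 μL buffer: 50 mM Tris-HCl pH 8.0, 150 mM NaCl, 10 mM MgCl2, 2 mM ATP, 0.5 mM DTT, 30 μg/mL BSA. Incubated 30 min at 37 °C, stopped with sarcosyl/glycerol dye. Products run on 1% agarose in TAE (1.5 h, 75 V), Ged Red stained, UV imaged; etoposide positive control.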
row,SMILES,inhibition
1,CCn1c(/C=C2\SC(=S)N(CC(=O)O)C2=O)nc2ccccc21,Active
2,O=C(O)CN1C(=O)/C(=C/c2nc3cc(F)ccc3n2Cc2ccccc2F)SC1=S,Active
3,COc1ccc2c(c1)nc(/C=C1\SC(=S)N(CC(=O)O)C1=O)n2Cc1ccccc1F,Active

# More lines, now with the values ahead:
row,inhibition,SMILES
1,Active,COc1ccc2nc(/C=C3\SC(=S)N(CC(=O)O)C3=O)n(Cc3ccc(C)cc3)c2c1
2,Active,O=C(O)CN1C(=O)/C(=C/c2nc3ccccc3n2Cc2ccc(Br)cc2F)SC1=S
3,Active,Cc1ccc(Cn2c(/C=C3\SC(=S)N(CC(=O)O)C3=O)nc3ccc(Cl)cc32)cc1

# Species: Homo sapiens
# Assay: Inhibition of human topoisomerase 2-mediated pBR322 DNA relaxation at 20 uM after 30 mins by agarose gel electrophoresis
# Details: not given
row,SMILES,inhibition
1,CCn1c(/C=C2\SC(=S)N(CC(=O)O)C2=O)nc2ccccc21,inactive
2,O=C(O)CN1C(=O)/C(=C/c2nc3cc(F)ccc3n2Cc2ccccc2F)SC1=S,inactive
3,COc1ccc2c(c1)nc(/C=C1\SC(=S)N(CC(=O)O)C1=O)n2Cc1ccccc1F,inactive

# Results, then the compound that gave them:
row,inhibition,SMILES
1,Active,COc1ccc2nc(/C=C3\SC(=S)N(CC(=O)O)C3=O)n(Cc3ccc(C)cc3)c2c1
2,inactive,O=C(O)CN1C(=O)/C(=C/c2nc3ccccc3n2Cc2ccc(Br)cc2F)SC1=S
3,Active,Cc1ccc(Cn2c(/C=C3\SC(=S)N(CC(=O)O)C3=O)nc3ccc(Cl)cc32)cc1

# System: A549
# Assay: Cytotoxicity against human A549 cells after 48 hrs by MTT assay
# Type: functional, cell-based
# Details: A549, 48 h
# Summary of the method: (§1)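 Cells seeded at 5000 per well, left overnight, then exposed to compound at 0–50 μM for 48 h. MTT (20 μL of 2.5 mg mL−1) added for a further 4 h at 37 °C, formazan dissolved in DMSO, absorbance read at 570 nm. Quadruplicate wells, N > 2 determinations, mean IC50 taken as the concentration reducing cell number to 50%.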
row,SMILES,pIC50
1,CCn1c(/C=C2\SC(=S)N(CC(=O)O)C2=O)nc2ccccc21,5.03
2,O=C(O)CN1C(=O)/C(=C/c2nc3cc(F)ccc3n2Cc2ccccc2F)SC1=S,4.49
3,COc1ccc2nc(/C=C3\SC(=S)N(CC(=O)O)C3=O)n(Cc3ccc(C)cc3)c2c1,4.63
4,COc1ccc2c(c1)nc(/C=C1\SC(=S)N(CC(=O)O)C1=O)n2Cc1ccccc1F,4.74
5,O=C(O)CN1C(=O)/C(=C/c2nc3ccccc3n2Cc2ccc(Br)cc2F)SC1=S,4.56
6,Cc1ccc(Cn2c(/C=C3\SC(=S)N(CC(=O)O)C3=O)nc3ccc(Cl)cc32)cc1,5.00

# System: HeLa
# Assay: Cytotoxicity against human HeLa cells after 48 hrs by MTT assay
# Type: functional, cell-based
# Details: not given
# Summary of the method: as §1
row,SMILES,pIC50
1,CCn1c(/C=C2\SC(=S)N(CC(=O)O)C2=O)nc2ccccc21,5.45
2,O=C(O)CN1C(=O)/C(=C/c2nc3cc(F)ccc3n2Cc2ccccc2F)SC1=S,< 4.30
3,COc1ccc2nc(/C=C3\SC(=S)N(CC(=O)O)C3=O)n(Cc3ccc(C)cc3)c2c1,5.19
4,COc1ccc2c(c1)nc(/C=C1\SC(=S)N(CC(=O)O)C1=O)n2Cc1ccccc1F,4.65
5,O=C(O)CN1C(=O)/C(=C/c2nc3ccccc3n2Cc2ccc(Br)cc2F)SC1=S,< 4.30
6,Cc1ccc(Cn2c(/C=C3\SC(=S)N(CC(=O)O)C3=O)nc3ccc(Cl)cc32)cc1,4.96

# System: Raji
# Assay: Cytotoxicity against human Raji cells after 48 hrs by MTT assay
# Type: functional, cell-based
# Details: not given
# Summary of the method: as §1
row,SMILES,pIC50
1,CCn1c(/C=C2\SC(=S)N(CC(=O)O)C2=O)nc2ccccc21,5.25
2,O=C(O)CN1C(=O)/C(=C/c2nc3cc(F)ccc3n2Cc2ccccc2F)SC1=S,4.69
3,COc1ccc2nc(/C=C3\SC(=S)N(CC(=O)O)C3=O)n(Cc3ccc(C)cc3)c2c1,4.97
4,COc1ccc2c(c1)nc(/C=C1\SC(=S)N(CC(=O)O)C1=O)n2Cc1ccccc1F,4.94
5,O=C(O)CN1C(=O)/C(=C/c2nc3ccccc3n2Cc2ccc(Br)cc2F)SC1=S,4.94
6,Cc1ccc(Cn2c(/C=C3\SC(=S)N(CC(=O)O)C3=O)nc3ccc(Cl)cc32)cc1,5.55

# System: MDA-MB-231
# Assay: Cytotoxicity against human MDA-MB-231 cells after 48 hrs by MTT assay
# Type: functional, cell-based
# Details: MDA-MB-231, 48 h
# Summary of the method: as §1
row,SMILES,pIC50
1,CCn1c(/C=C2\SC(=S)N(CC(=O)O)C2=O)nc2ccccc21,5.73
2,O=C(O)CN1C(=O)/C(=C/c2nc3cc(F)ccc3n2Cc2ccccc2F)SC1=S,4.65
3,COc1ccc2nc(/C=C3\SC(=S)N(CC(=O)O)C3=O)n(Cc3ccc(C)cc3)c2c1,5.42
4,COc1ccc2c(c1)nc(/C=C1\SC(=S)N(CC(=O)O)C1=O)n2Cc1ccccc1F,4.77
5,O=C(O)CN1C(=O)/C(=C/c2nc3ccccc3n2Cc2ccc(Br)cc2F)SC1=S,4.55
6,Cc1ccc(Cn2c(/C=C3\SC(=S)N(CC(=O)O)C3=O)nc3ccc(Cl)cc32)cc1,5.40

# Target: T1, DNA topoisomerase 1 (Homo sapiens) (UniProt P11387)
# T1 sequence (whole entry): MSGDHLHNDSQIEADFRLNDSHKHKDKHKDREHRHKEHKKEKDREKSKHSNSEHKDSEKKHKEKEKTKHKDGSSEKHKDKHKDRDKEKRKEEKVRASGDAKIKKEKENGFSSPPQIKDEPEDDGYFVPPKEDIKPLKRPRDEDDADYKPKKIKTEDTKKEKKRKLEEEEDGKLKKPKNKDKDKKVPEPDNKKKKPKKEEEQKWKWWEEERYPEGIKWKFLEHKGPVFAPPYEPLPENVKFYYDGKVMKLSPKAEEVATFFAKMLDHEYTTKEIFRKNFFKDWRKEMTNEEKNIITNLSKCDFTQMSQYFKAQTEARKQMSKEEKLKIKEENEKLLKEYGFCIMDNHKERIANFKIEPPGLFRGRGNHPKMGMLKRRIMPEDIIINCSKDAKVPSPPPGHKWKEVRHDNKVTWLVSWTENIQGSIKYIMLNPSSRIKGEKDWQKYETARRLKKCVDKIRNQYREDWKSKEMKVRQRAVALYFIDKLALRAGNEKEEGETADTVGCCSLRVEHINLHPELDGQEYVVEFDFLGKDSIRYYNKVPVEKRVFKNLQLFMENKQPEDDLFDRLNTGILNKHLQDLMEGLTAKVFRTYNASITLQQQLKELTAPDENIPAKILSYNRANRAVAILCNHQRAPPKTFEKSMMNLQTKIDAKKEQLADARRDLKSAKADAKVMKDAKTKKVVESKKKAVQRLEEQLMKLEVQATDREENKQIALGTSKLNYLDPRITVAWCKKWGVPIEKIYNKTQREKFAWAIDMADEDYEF
# Assay: Inhibition of topoisomerase 1 (unknown origin)-mediated pBR322 DNA relaxation at 50 uM after 30 mins by agarose gel electrophoresis
# Details: not given
# Summary of the method: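 Topo I relaxation of pBR322 with compound at 30 min, 37 °C, camptothecin positive control. Stopped with SDS/bromophenol blue/glycerol dye, run on 1% agarose in TAE for 1.5 h, Ged Red stained, UV visualized.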
row,SMILES,inhibition
1,CCn1c(/C=C2\SC(=S)N(CC(=O)O)C2=O)nc2ccccc21,inactive
2,O=C(O)CN1C(=O)/C(=C/c2nc3cc(F)ccc3n2Cc2ccccc2F)SC1=S,inactive
3,COc1ccc2c(c1)nc(/C=C1\SC(=S)N(CC(=O)O)C1=O)n2Cc1ccccc1F,inactive

# Further lines, results first:
row,inhibition,SMILES
1,inactive,COc1ccc2nc(/C=C3\SC(=S)N(CC(=O)O)C3=O)n(Cc3ccc(C)cc3)c2c1
2,inactive,O=C(O)CN1C(=O)/C(=C/c2nc3ccccc3n2Cc2ccc(Br)cc2F)SC1=S
3,inactive,Cc1ccc(Cn2c(/C=C3\SC(=S)N(CC(=O)O)C3=O)nc3ccc(Cl)cc32)cc1

# System: HL-60
# Assay: Cytotoxicity against human HL60 cells after 48 hrs by MTT assay
# Type: functional, cell-based
# Details: HL-60, 48 h
# Summary of the method: as §1
row,SMILES,pIC50
1,CCn1c(/C=C2\SC(=S)N(CC(=O)O)C2=O)nc2ccccc21,5.67
2,O=C(O)CN1C(=O)/C(=C/c2nc3cc(F)ccc3n2Cc2ccccc2F)SC1=S,< 4.30
3,COc1ccc2nc(/C=C3\SC(=S)N(CC(=O)O)C3=O)n(Cc3ccc(C)cc3)c2c1,5.72
4,COc1ccc2c(c1)nc(/C=C1\SC(=S)N(CC(=O)O)C1=O)n2Cc1ccccc1F,5.47
5,O=C(O)CN1C(=O)/C(=C/c2nc3ccccc3n2Cc2ccc(Br)cc2F)SC1=S,5.19
6,Cc1ccc(Cn2c(/C=C3\SC(=S)N(CC(=O)O)C3=O)nc3ccc(Cl)cc32)cc1,5.55

# System: PC-3
# Assay: Cytotoxicity against human PC3 cells after 48 hrs by MTT assay
# Type: functional, cell-based
# Details: PC-3, 48 h
# Summary of the method: as §1
row,SMILES,pIC50
1,CCn1c(/C=C2\SC(=S)N(CC(=O)O)C2=O)nc2ccccc21,5.49
2,O=C(O)CN1C(=O)/C(=C/c2nc3cc(F)ccc3n2Cc2ccccc2F)SC1=S,< 4.30
3,COc1ccc2nc(/C=C3\SC(=S)N(CC(=O)O)C3=O)n(Cc3ccc(C)cc3)c2c1,4.79
4,COc1ccc2c(c1)nc(/C=C1\SC(=S)N(CC(=O)O)C1=O)n2Cc1ccccc1F,4.61
5,O=C(O)CN1C(=O)/C(=C/c2nc3ccccc3n2Cc2ccc(Br)cc2F)SC1=S,4.68
6,Cc1ccc(Cn2c(/C=C3\SC(=S)N(CC(=O)O)C3=O)nc3ccc(Cl)cc32)cc1,5.82
